Usually MIC stands for the smallest concentration in the dilution series that meets the test's criterion for growth inhibition.

Values after ≈ are worked out from the molar mass of the structure shown. Active and inactive are the calls of the source.

The results in this text go back to ChEMBL document CHEMBL1671664 (2009).

Test [1] in a line: Antimicrobial activity against qnrS-positive Salmonella enterica serovar Montevideo isolate s2209 harboring ParC QRDR mutant gene by agar dilution method. It counts as functional, Salmonella enterica subsp. enterica serovar Montevideo.
The nature of test [2]: Antimicrobial activity against qnrS-positive Salmonella enterica serovar Corvallis isolate s2052 harboring ParC QRDR mutant gene by agar dilution method. In kind it is functional, Salmonella enterica subsp. enterica serovar Corvallis. Background: In agar dilution the substance is mixed into plates at graded concentrations.
For test [3], the system named is Salmonella typhimurium. Put plainly: Antimicrobial activity against Salmonella enterica serovar Typhimurium isolate SL1344 harboring wild type ParC gene by agar dilution method. In kind it is functional, Salmonella enterica subsp. enterica serovar Typhimurium.
A short description of test [4]: Antimicrobial activity against Salmonella enterica serovar Montevideo isolate s2317 harboring ParC QRDR mutant gene by agar dilution method. It counts as functional, Salmonella enterica subsp. enterica serovar Montevideo.
A short description of test [5]: Antimicrobial activity against Salmonella enterica serovar Stanley isolate s2043 harboring ParC QRDR mutant gene by agar dilution method. In kind it is functional, Salmonella enterica subsp. enterica serovar Stanley.
For test [6], the system named is Salmonella typhimurium. Put plainly: Antimicrobial activity against qnrS-positive Salmonella enterica serovar Typhimurium isolate s2425 harboring wild type ParC gene by agar dilution method. It counts as functional, Salmonella enterica subsp. enterica serovar Typhimurium.
The nature of test [7]: Antimicrobial activity against qnrS-positive Salmonella enterica serovar Braenderup isolate s2856 harboring ParC QRDR mutant gene by agar dilution method. In kind it is functional, Salmonella enterica subsp. enterica serovar Braenderup.
The nature of test [8]: Antimicrobial activity against qnrS-positive Salmonella enterica serovar Montevideo isolate s2944 harboring ParC QRDR mutant gene by agar dilution method. It counts as functional, Salmonella enterica subsp. enterica serovar Montevideo.
Test [9] is described as follows: Antimicrobial activity against Salmonella enterica serovar Braenderup isolate s2906 harboring ParC QRDR mutant gene by agar dilution method. In kind it is functional, Salmonella enterica subsp. enterica serovar Braenderup.
Test [10] relates to Salmonella enterica subsp. enterica serovar Mbandaka. Put plainly: Drug uptake in qnrA-positive Salmonella enterica serovar Mbandaka isolate s2093 harboring ParC QRDR mutant gene in presence of CCCP. In kind it is functional. The method in brief: (§1)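 Cell suspensions preincubated with 100 μM CCCP before substrate addition. Ciprofloxacin accumulation read by fluorescence (ex 311/em 447 nm), Hoechst 33342 by fluorescence (ex 355/[…]), at 10 min. Expressed relative to S. Typhimurium SL1344. Differences tested by Student t test (P < 0.05).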

Test [11] concerns Salmonella enterica subsp. enterica serovar Montevideo. Put plainly: Drug uptake in qnrS-positive Salmonella enterica serovar Montevideo isolate s2209 harboring ParC QRDR mutant gene in presence of CCCP. It counts as functional. The method in brief: as §1
Test [12] can be described thus: Antimicrobial activity against qnrA-positive Salmonella enterica serovar Mbandaka isolate s2093 harboring ParC QRDR mutant gene by agar dilution method. It counts as functional, Salmonella enterica subsp. enterica serovar Mbandaka.
Test [13] can be described thus: Antimicrobial activity against qnrS-positive Salmonella enterica serovar Virginia isolate s2219 harboring ParC QRDR mutant gene by agar dilution method. In kind it is functional, Salmonella enterica subsp. enterica serovar Virginia.
Test [14] deals with Salmonella typhimurium. Put plainly: Antimicrobial activity against qnrS-positive Salmonella enterica serovar Typhimurium isolate s2705 harboring wild type ParC gene by agar dilution method. It counts as functional, Salmonella enterica subsp. enterica serovar Typhimurium.
The nature of test [15]: Antimicrobial activity against qnrS-positive Salmonella enterica serovar Corvallis isolate s2017 harboring ParC QRDR mutant gene by agar dilution method. It counts as functional, Salmonella enterica subsp. enterica serovar Corvallis.
Test [16] can be described thus: Antimicrobial activity against Salmonella enterica serovar Corvallis isolate s2064 harboring ParC QRDR mutant gene by agar dilution method. It counts as functional, Salmonella enterica subsp. enterica serovar Corvallis.
Test [17] relates to Salmonella typhimurium. Put plainly: Antimicrobial activity against Salmonella enterica serovar Typhimurium isolate s2878 harboring wild type ParC gene by agar dilution method. It counts as functional, Salmonella enterica subsp. enterica serovar Typhimurium.
Test [18] can be described thus: Antimicrobial activity against Salmonella enterica serovar Mbandaka isolate s2159 harboring ParC QRDR mutant gene by agar dilution method. It counts as functional, Salmonella enterica subsp. enterica serovar Mbandaka.
Test [19] is described as follows: Antimicrobial activity against qnrS-positive Salmonella enterica serovar Stanley isolate s2018 harboring ParC QRDR mutant gene by agar dilution method. It counts as functional, Salmonella enterica subsp. enterica serovar Stanley.
For test [20], the system named is Escherichia coli. The test can be described thus: Antimicrobial activity against Escherichia coli DH5[alpha] transformed with Salmonella enterica serovar Typhimurium isolate s2705 plasmid encoded qnrS and Parc gene by agar dilution method. In kind it is functional. The method in brief: (§2)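 E. coli DH5α transformed by electroporation with qnr-carrying plasmid DNA from donor Salmonella isolates; transformants selected on LB agar with 0.03 μg/ml ciprofloxacin, qnr confirmed by multiplex PCR. MICs to ciprofloxacin and nalidixic acid by agar dilution.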

Test [21] has as its system Escherichia coli. Put plainly: Antimicrobial activity against Escherichia coli DH5[alpha] transformed with Salmonella enterica serovar Montevideo isolate s2209 plasmid encoded qnrS and Parc QRDR Thre57Ser mutant gene by agar dilution method. It counts as functional. A digest of the protocol:
as §2

Test [22] has as its system Escherichia coli. Put plainly: Antimicrobial activity against Escherichia coli DH5[alpha] transformed with Salmonella enterica serovar Corvallis isolate s2017 plasmid encoded qnrS and Parc QRDR Thre57Ser mutant gene by agar dilution method. In kind it is functional. A digest of the protocol: as §2
Test [23] has as its system Escherichia coli. The test can be described thus: Antimicrobial activity against Escherichia coli DH5[alpha] transformed with Salmonella enterica serovar Typhimurium isolate s2425 plasmid encoded qnrS and Parc gene by agar dilution method. It counts as functional. The method in brief: as §2
In test [24] the test system is Escherichia coli. The test can be described thus: Antimicrobial activity against Escherichia coli DH5[alpha] transformed with Salmonella enterica serovar Corvallis isolate s2052 plasmid encoded qnrS and Parc QRDR Thre57Ser mutant gene by agar dilution method. In kind it is functional. The method in brief:
as §2

Test [25] has as its system Escherichia coli. Put plainly: Antimicrobial activity against Escherichia coli DH5[alpha] transformed with Salmonella enterica serovar Montevideo isolate s2944 plasmid encoded qnrS and Parc QRDR Thre57Ser mutant gene by agar dilution method. In kind it is functional. The method in brief:
as §2

Test [26] deals with Escherichia coli. The test can be described thus: Antimicrobial activity against Escherichia coli DH5[alpha] transformed with Salmonella enterica serovar Virginia isolate s2219 plasmid encoded qnrS and Parc QRDR Thre57Ser mutant gene by agar dilution method. It counts as functional. A digest of the protocol: as §2

On to `O=C(O)c1cn(C2CC2)c2cc(N3CCNCC3)c(F)cc2c1=O` [CIPROFLOXACIN], for which the MIC in test [1] is 0.5 µg/mL (≈ 1.51 µM); in test [2] it was 0.5 µg/mL (≈ 1.51 µM); in the test on Salmonella typhimurium [3], 0.06 µg/mL (≈ 0.181 µM); in test [4], 0.015 µg/mL (≈ 0.0453 µM); in [5], 0.015 µg/mL (≈ 0.0453 µM); in the test with Salmonella typhimurium [6], 0.5 µg/mL (≈ 1.51 µM). In addition, the MIC in test [7] is 0.5 µg/mL (≈ 1.51 µM); in test [8] it was 0.5 µg/mL (≈ 1.51 µM); in [9], 0.015 µg/mL (≈ 0.0453 µM); in test [12], 4 µg/mL (≈ 12.1 µM); in test [13] it was 0.5 µg/mL (≈ 1.51 µM); in the test with Salmonella typhimurium [14], 0.5 µg/mL (≈ 1.51 µM). The MIC in [15] turned out to be 0.25 µg/mL (≈ 0.754 µM); in [16], 0.015 µg/mL (≈ 0.0453 µM); in the test on Salmonella typhimurium [17], 0.03 µg/mL (≈ 0.0905 µM); in [18] it was 0.008 µg/mL (≈ 0.0241 µM); in [19] it was 0.5 µg/mL (≈ 1.51 µM). The Drug uptake entry in test [10] and in test [11] was “inactive” throughout.

Regarding `C[C@H]1COc2c(N3CCN(C)CC3)c(F)cc3c(=O)c(C(=O)O)cn1c23.C[C@H]1COc2c(N3CCN(C)CC3)c(F)cc3c(=O)c(C(=O)O)cn1c23.O` [LEVOFLOXACIN], the MIC worked out at 1 µg/mL in test [1]; 0.5 µg/mL in [2]; 0.06 µg/mL in test [4]; 0.06 µg/mL in [5]; 1 µg/mL in the test with Salmonella typhimurium [6]; 1 µg/mL in test [7]. Besides, the MIC was 1 µg/mL in test [8]; 1 µg/mL in test [12]; 1 µg/mL in test [13]; 1 µg/mL against Salmonella typhimurium [14]; 1 µg/mL in [15]; 0.06 µg/mL in test [16]. Moreover, the MIC in test [18] is 0.06 µg/mL; in [19], 1 µg/mL.

Regarding `COc1c(N2C[C@@H]3CCCN[C@@H]3C2)c(F)cc2c(=O)c(C(=O)O)cn(C3CC3)c12` [MOXIFLOXACIN], the MIC in [2] was 2 µg/mL (≈ 4.98 µM); in test [4], 0.06 µg/mL (≈ 0.149 µM); in test [5], 0.06 µg/mL (≈ 0.149 µM); in test [12], 0.5 µg/mL (≈ 1.25 µM); in test [16], 0.06 µg/mL (≈ 0.149 µM); in [18], 0.125 µg/mL (≈ 0.311 µM).

Regarding `CCn1cc(C(=O)O)c(=O)c2ccc(C)nc21` [NALIDIXIC ACID], the MIC in [1] was found to be 32 µg/mL (≈ 138 µM); in test [2], 16 µg/mL (≈ 68.9 µM); in the test with Salmonella typhimurium [3] it was 4 µg/mL (≈ 17.2 µM); in test [4] it was 4 µg/mL (≈ 17.2 µM); in test [5] it was 4 µg/mL (≈ 17.2 µM); in the test with Salmonella typhimurium [6] it was 16 µg/mL (≈ 68.9 µM). Also, the MIC was determined as 16 µg/mL (≈ 68.9 µM) in test [7]; 16 µg/mL (≈ 68.9 µM) in [8]; 8 µg/mL (≈ 34.4 µM) in the test on Escherichia coli [20]; 4 µg/mL (≈ 17.2 µM) in test [9]; 8 µg/mL (≈ 34.4 µM) in the test with Escherichia coli [21]; 16 µg/mL (≈ 68.9 µM) in [12]. For the same molecule, the MIC amounted to 32 µg/mL (≈ 138 µM) in test [13]; 8 µg/mL (≈ 34.4 µM) in the test with Escherichia coli [22]; 8 µg/mL (≈ 34.4 µM) in the test on Escherichia coli [23]; 16 µg/mL (≈ 68.9 µM) in the test with Salmonella typhimurium [14]; 16 µg/mL (≈ 68.9 µM) in test [15]; 4 µg/mL (≈ 17.2 µM) in [16]. Moreover, the MIC is 16 µg/mL (≈ 68.9 µM) in the test on Salmonella typhimurium [17]; 8 µg/mL (≈ 34.4 µM) with Escherichia coli [24]; 4 µg/mL (≈ 17.2 µM) in test [18]; 16 µg/mL (≈ 68.9 µM) in test [19]; 8 µg/mL (≈ 34.4 µM) with Escherichia coli [25]; 8 µg/mL (≈ 34.4 µM) with Escherichia coli [26].

As to `CCn1cc(C(=O)O)c(=O)c2cc(F)c(N3CCNCC3)cc21` [NORFLOXACIN], the MIC in test [1] came to 2 µg/mL (≈ 6.26 µM); in test [2], 1 µg/mL (≈ 3.13 µM); in [4], 0.125 µg/mL (≈ 0.391 µM); in test [5], 0.125 µg/mL (≈ 0.391 µM); in the test on Salmonella typhimurium [6], 2 µg/mL (≈ 6.26 µM); in test [7], 2 µg/mL (≈ 6.26 µM). Moreover, the MIC in [8] was 2 µg/mL (≈ 6.26 µM); in test [12], 16 µg/mL (≈ 50.1 µM); in test [13], 2 µg/mL (≈ 6.26 µM); in the test on Salmonella typhimurium [14], 2 µg/mL (≈ 6.26 µM); in test [15], 2 µg/mL (≈ 6.26 µM); in test [16], 0.06 µg/mL (≈ 0.188 µM). Also, the MIC in [18] came to 0.125 µg/mL (≈ 0.391 µM); in test [19], 2 µg/mL (≈ 6.26 µM).

As for `CC1COc2c(N3CCN(C)CC3)c(F)cc3c(=O)c(C(=O)O)cn1c23` (stereo unspecified) [OFLOXACIN], the MIC was determined as 2 µg/mL (≈ 5.53 µM) in test [1]; 1 µg/mL (≈ 2.77 µM) in test [2]; 0.125 µg/mL (≈ 0.346 µM) in test [4]; 0.125 µg/mL (≈ 0.346 µM) in [5]; 2 µg/mL (≈ 5.53 µM) with Salmonella typhimurium [6]; 2 µg/mL (≈ 5.53 µM) in test [7]. The MIC in test [8] amounted to 2 µg/mL (≈ 5.53 µM); in [12], 1 µg/mL (≈ 2.77 µM); in test [13], 2 µg/mL (≈ 5.53 µM); with Salmonella typhimurium [14], 2 µg/mL (≈ 5.53 µM); in test [15] it was 2 µg/mL (≈ 5.53 µM); in test [16] it was 0.03 µg/mL (≈ 0.083 µM). The MIC in test [18] came to 0.125 µg/mL (≈ 0.346 µM); in [19], 2 µg/mL (≈ 5.53 µM).
